The nature of data set [1]: Displacement of [3H]clonidine from imidazoline I1 receptor low affinity site in human hypothalamic membranes measured after 30 mins by liquid scintillation counting spectrometry. Format: cell membranes, Hypothalamus, Membrane. (Loss of bound radioactivity is the signal in a displacement assay; it reports binding, not function.)
The nature of data set [2]: Displacement of [3H]clonidine from imidazoline I1 receptor high affinity site in human hypothalamic membranes measured after 30 mins by liquid scintillation counting spectrometry. Format: cell membranes, Hypothalamus, Membrane.
Data set [3] has as its target T1, Adrenergic receptor alpha-2 (Homo sapiens, UniProt P08913+P18825+P18089).
T1 sequence (P08913 whole entry): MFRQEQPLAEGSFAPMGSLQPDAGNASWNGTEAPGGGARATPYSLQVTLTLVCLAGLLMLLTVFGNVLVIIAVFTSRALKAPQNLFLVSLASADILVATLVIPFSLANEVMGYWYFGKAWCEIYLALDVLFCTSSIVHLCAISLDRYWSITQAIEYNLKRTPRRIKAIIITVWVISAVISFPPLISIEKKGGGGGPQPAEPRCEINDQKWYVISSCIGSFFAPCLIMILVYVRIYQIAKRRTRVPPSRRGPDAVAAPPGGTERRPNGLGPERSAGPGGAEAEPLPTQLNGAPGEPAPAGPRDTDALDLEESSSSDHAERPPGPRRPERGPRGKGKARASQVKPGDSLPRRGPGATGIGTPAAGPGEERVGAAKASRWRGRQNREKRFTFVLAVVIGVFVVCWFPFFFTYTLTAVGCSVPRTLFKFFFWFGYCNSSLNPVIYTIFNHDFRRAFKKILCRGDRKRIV
T1 sequence (P18825 whole entry): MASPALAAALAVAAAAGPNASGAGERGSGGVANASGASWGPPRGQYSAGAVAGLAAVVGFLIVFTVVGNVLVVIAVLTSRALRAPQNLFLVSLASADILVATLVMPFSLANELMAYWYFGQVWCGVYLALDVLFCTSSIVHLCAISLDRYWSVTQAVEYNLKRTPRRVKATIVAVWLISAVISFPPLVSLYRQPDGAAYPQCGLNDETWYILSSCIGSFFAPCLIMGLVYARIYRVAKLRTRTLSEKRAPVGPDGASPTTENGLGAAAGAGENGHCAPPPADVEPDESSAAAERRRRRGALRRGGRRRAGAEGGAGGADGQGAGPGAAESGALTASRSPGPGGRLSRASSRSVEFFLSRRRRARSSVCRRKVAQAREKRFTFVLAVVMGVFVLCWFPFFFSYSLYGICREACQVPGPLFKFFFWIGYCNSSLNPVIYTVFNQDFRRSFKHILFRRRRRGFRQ
T1 sequence (P18089 whole entry): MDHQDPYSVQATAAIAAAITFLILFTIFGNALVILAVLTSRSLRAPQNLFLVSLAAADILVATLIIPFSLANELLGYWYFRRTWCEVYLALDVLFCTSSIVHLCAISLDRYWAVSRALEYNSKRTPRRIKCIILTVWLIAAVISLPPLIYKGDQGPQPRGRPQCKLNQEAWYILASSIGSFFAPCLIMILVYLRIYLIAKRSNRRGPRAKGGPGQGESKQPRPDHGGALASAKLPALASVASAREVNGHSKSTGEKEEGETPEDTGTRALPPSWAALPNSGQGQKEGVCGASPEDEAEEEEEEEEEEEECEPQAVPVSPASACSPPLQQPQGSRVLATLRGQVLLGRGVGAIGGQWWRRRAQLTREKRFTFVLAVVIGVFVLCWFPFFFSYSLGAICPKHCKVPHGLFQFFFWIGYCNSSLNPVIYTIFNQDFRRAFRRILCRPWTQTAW
Kind of data set: Displacement of [3H]-RX821002 from adrenergic alpha 2 receptor in post-mortem human brain frontal cortex membrane measured after 30 mins by liquid scintillation counting spectrometry. Format: cell membranes.

The species entered for data set [4] is Homo sapiens. Kind of data set: Selectivity index, ratio of pKi for displacement of [3H]2-BFI from imidazoline I2 receptor in post-mortem human brain frontal cortex membrane to pKi for displacement of [3H]-RX821002 from adrenergic alpha 2 receptor in post-mortem human brain frontal cortex membrane. It counts as cell membranes.
Data set [5] is described as follows: Permeability of compound by PAMPA-BBB assay. Format: ADME. (In general: PAMPA measures passive passage across an artificial lipid membrane.)
Data set [6] relates to LN-229. Kind of data set: Cytotoxicity against human LN-229 cells at 100 uM by real time IncuCyte proliferation assay. It counts as cell-based. As to conditions: ln-229, 100 µM. An outline of the steps:
(§1)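 Adherent lines (LN-229, Capan-1, HCT-116, NCI-H460) seeded at 500–1500 cells/well and treated after overnight attachment. Suspension lines (HL-60, K-562, Z-138, DND-41) seeded at 2500–5500 cells/well directly with compound. Highest concentration 100 μM; proliferation tracked by real-time IncuCyte imaging over 72 h at 37 °C.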

The test system of data set [7] is CAPAN-1. In words: Cytotoxicity against human CAPAN-1 cells at 100 uM by real time IncuCyte proliferation assay. It counts as cell-based. As to conditions: capan-1, 100 µM. The essentials: as §1
Data set [8] deals with HCT-116. In words: Cytotoxicity against human HCT-116 cells at 100 uM by real time IncuCyte proliferation assay. To be noted: hct-116, 100 µM. It counts as cell-based. The essentials:
as §1

Data set [9] has as its system NCI-H460. In words: Cytotoxicity against human NCI-H460 cells at 100 uM by real time IncuCyte proliferation assay. Format: cell-based. To be noted: nci-h460, 100 µM. An outline of the steps: as §1
The nature of data set [10]: Cytotoxicity against human DND41 cells at 100 uM by real time IncuCyte proliferation assay. Format: cell-based. To be noted: dnd41, 100 µM. An outline of the steps: as §1
Data set [11] relates to HL-60. In words: Cytotoxicity against human HL-60 cells at 100 uM by real time IncuCyte proliferation assay. It counts as cell-based. As to conditions: hl-60, 100 µM. An outline of the steps:
as §1

The subject of data set [12] is K562. Kind of data set: Cytotoxicity against human K562 cells at 100 uM by real time IncuCyte proliferation assay. It counts as cell-based. To be noted: k562, 100 µM. The essentials:
as §1

Data set [13] relates to Z-138. In words: Cytotoxicity against human Z138 cells at 100 uM by real time IncuCyte proliferation assay. As to conditions: z-138, 100 µM. It counts as cell-based. The essentials:
as §1

Data set [14] can be described thus: Displacement of [3H]2-BFI from imidazoline I2 receptor in post-mortem human brain frontal cortex membrane one site model measured after 45 mins by liquid scintillation counting spectrometry.
Data set [15] is described as follows: Displacement of [3H]2-BFI from imidazoline I2 receptor low affinity site in post-mortem human brain frontal cortex membrane two site model measured after 45 mins by liquid scintillation counting spectrometry.
Data set [16] in a line: Displacement of [3H]2-BFI from imidazoline I2 receptor high affinity site in post-mortem human brain frontal cortex membrane two site model measured after 45 mins by liquid scintillation counting spectrometry.
The species entered for data set [17] is Homo sapiens. Kind of data set: Displacement of [3H]2-BFI from imidazoline I2 receptor in post-mortem human brain frontal cortex membrane assessed as occupancy at high affinity site measured after 45 mins by liquid scintillation counting spectrometry.

This note sets out measurements from ChEMBL document CHEMBL4825692, “Benzofuranyl-2-imidazoles as imidazoline I2 receptor ligands for Alzheimer's disease” (Eur J Med Chem, 2021).

With `COc1nc(C)nc(Cl)c1NC1=NCCN1` [MOXONIDINE], the Ki in data set [1] turned out to be 12 µM; in [2], 0.0002 µM.
Take `CCn1ccnc1-c1cc2cc(OC)ccc2o1.Cl`: the pKi is listed as 4.21 in data set [3], 4.96 in data set [14], 4.16 in data set [15] and 6.95 in data set [16]. Moreover, in data set [4], the Selectivity Index is 6. Further, in data set [5], the Papp was 124 nm/s. Further, the Activity entry in data set [6], in [7], in data set [8], in data set [9], in data set [10] and in data set [11] was “Non-Toxic” in each case. In addition, the Activity result in data set [12] was “Non-Toxic”; in data set [13], “Non-Toxic”; in data set [17], 35%.
On to `Brc1ccc2oc(-c3ncc[nH]3)cc2c1.Cl`, for which the pKi in data set [3] amounted to 4.92; in data set [14] it was 6.28; in [15], 5.85; in [16] it was 8.63. Further, the Selectivity Index in data set [4] is 23. This compound came in with a Papp in data set [5] of 203 nm/s. The Activity entry in [6], in data set [7], in data set [8], in data set [9], in data set [10] and in data set [11] was “Non-Toxic” in each case. The results for the Activity entry in [12], in [13] and in [17] were “Non-Toxic”, “Non-Toxic” and 20%, respectively.

In general, Ki refers to the dissociation constant of the complex between target and ligand, obtained from inhibition or displacement. The low end stands for a stronger hold on the target, the high end for a looser hold on the target. The pKi is the negative decadic logarithm of the Ki, by convention in mol/L. A lower pKi goes with a high Ki. For orientation: Papp means the rate of passage across a membrane or cell layer, normalised by area and donor concentration.
